Bioassay records (PubChem BioAssay)
Shown are actives, neighbours in structure and some others; about 2.3% of the full set was active somewhere.
TRPC4 block: inhibitors of mouse TRPC4 channel, primary screen, Fluo4 calcium, HEK293 TRPC4beta/mu-opioid cells. B-score at 10 µM. DAMGO-evoked Fluo4 calcium flux; active compounds read low. 300,000 compounds, 0.39% hits. Short transient receptor potential channel 4 (Mus musculus), Q9QUQ5;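 active means B-score over 3 SD under the library average, no early fluorescence shift, positive overall ratio signal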
Target sequence (Q9QUQ5 whole entry, looked up): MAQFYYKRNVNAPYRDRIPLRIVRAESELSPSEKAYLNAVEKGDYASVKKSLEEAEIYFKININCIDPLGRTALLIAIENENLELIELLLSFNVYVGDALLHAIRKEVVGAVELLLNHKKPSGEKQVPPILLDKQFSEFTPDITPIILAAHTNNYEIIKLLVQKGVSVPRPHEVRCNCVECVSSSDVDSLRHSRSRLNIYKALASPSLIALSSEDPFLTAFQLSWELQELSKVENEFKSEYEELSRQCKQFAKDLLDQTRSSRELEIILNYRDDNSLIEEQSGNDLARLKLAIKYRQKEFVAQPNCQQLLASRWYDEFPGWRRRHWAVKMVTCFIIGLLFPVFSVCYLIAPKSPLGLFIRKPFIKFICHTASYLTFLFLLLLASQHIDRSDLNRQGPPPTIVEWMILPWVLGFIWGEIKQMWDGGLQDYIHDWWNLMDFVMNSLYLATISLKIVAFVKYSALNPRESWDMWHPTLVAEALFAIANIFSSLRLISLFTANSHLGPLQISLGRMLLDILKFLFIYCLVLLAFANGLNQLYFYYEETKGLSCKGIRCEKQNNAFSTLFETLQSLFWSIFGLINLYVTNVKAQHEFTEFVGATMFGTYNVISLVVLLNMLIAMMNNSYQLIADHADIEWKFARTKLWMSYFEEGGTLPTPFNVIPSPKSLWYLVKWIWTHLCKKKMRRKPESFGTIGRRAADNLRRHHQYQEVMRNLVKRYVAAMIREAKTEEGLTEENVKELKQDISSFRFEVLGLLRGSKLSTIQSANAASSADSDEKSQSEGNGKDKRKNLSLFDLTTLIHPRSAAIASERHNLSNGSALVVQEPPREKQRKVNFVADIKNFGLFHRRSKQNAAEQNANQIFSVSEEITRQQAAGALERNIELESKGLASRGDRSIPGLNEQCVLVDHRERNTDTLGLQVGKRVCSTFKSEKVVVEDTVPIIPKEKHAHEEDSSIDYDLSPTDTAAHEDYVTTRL
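material = TRPC4beta/mu-opioid receptor HEK293 cell line | probe or stimulus = sequential submaximal and maximal DAMGO stimulation | compound dosing = one concentration per compound | measured by = Fluo4 Ca2+ flux fluorescence | evaluation = integrated fluorescence ratio relative to baseline, converted to per-well B score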
TRPC4 potent: positive allosteric modulators of TRPC4, primary screen, cell-based, mouse TRPC4beta, HEK293 mu-opioid, Fluo-4 calcium; Short transient receptor potential channel 4 (Mus musculus), Q9QUQ5; DAMGO EC20, Fluo-4 Ca2+ flux; active compounds read high; B-score at 10 µM; 310,000 compounds, 0.42% hits; AID 2227, 2009;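 active means B-score of calcium response area above 5 SD of library B-scores, with initial fluorescence ratio within 5 SD of library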;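 further: B-score of integrated fluorescence ratio over time as area under calcium response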
TRPC6 inh: mouse TRPC6 channel inhibitors, primary screen, cell-based, HEK293, membrane potential dye | Short transient receptor potential channel 6 (Mus musculus), Q61143 | B-score at 10 µM | 310,000 compounds, 1.1% hits | ACh-evoked depolarization; active compounds read low;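 active means B-score under library mean minus 3 SD, initial fluorescence not abnormally high, positive integrated signal ratio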;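 further: B-score derived from integrated fluorescence ratio over the kinetic read; more negative B-score means stronger inhibition of depolarization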
TRPC4 agonist: activators of mouse TRPC4 channel, primary screen, Fluo4 calcium, HEK293 TRPC4beta/mu-opioid cells; B-score at 10 µM; 310,000 compounds, 0.49% hits; Short transient receptor potential channel 4 (Mus musculus), Q9QUQ5; Fluo4 calcium fluorescence; active compounds read high; AID 2237, 2010;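 active means B-score above 5 SD of library B-scores, and initial fluorescence ratio not above library mean plus 5 SD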;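 further: positive B-score marks a calcium rise read as TRPC4 activation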
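System – HEK293 cells stably co-expressing mouse TRPC4beta and mu-opioid receptor · Signal – Fluo4 calcium-sensitive dye fluorescence, kinetic, 1 Hz baseline · Benchmarks – buffer (low) and maximal DAMGO (high) · Read-out – B score of integrated fluorescence ratio per well · Incubation – dye loading 45 min room temperature, 110 s kinetic read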
TRPC6 act: mouse TRPC6 channel activators, primary screen, cell-based, HEK293, membrane potential dye; Short transient receptor potential channel 6 (Mus musculus), Q61143; AID 2550, 2010; 310,000 compounds, 0.13% hits; HEK293-TRPC6 membrane potential dye fluorescence; active compounds read high; B-score at 10 µM;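 active means B-score of the integrated fluorescence ratio above library mean plus 3 SD, and starting fluorescence ratio within library mean plus 5 SD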;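 further: higher score means more depolarization so channel activation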
TRPC4 spec 2: second selectivity test of TRPC6 inhibitors: effect on mouse TRPC4; inhibition, % at 10 µM; shares compounds with TRPC6 inh; HEK293 TRPC4/MOR, membrane potential dye fluorescence; channel activated by saturating DAMGO dose; 920 compounds, 42% hits;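 active means compounds whose fluorescence signal differed from control wells by over 3 SD, either direction, in both duplicate plates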
TRPC4 spec: mouse TRPC4 modulation by TRPC6 hits, confirmation, selectivity assay for TRPC6 inhibitor project, cell-based, HEK293 TRPC4/mu-opioid, membrane potential dye; 920 compounds, 61% hits; membrane potential fluorescence; shares compounds with TRPC6 inh; activity change, negative = inhibition, % at 10 µM;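 active means rise or fall in signal beyond 3 SD of buffer-only wells in both replicate plates, either sign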;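 further: integrated kinetic ratio of fluorescence range over baseline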
HEK293 MPD ctr 2-1: nonspecific membrane potential effects, parental HEK293, confirmation, counter-screen for TRPC6 inhibitor project, cell-based, second counter screen | AID 2779, 2010 | signal change vs control, % at 10 µM | 920 compounds, 31% hits | shares compounds with TRPC6 inh | parental HEK293 membrane potential dye fluorescence; maximal acetylcholine challenge after compound addition;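 active means membrane potential signal moving either way by over 3 SD of the maximum-effect control, in both duplicate plates, meaning non-specific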
HEK293 MPD ctr-1: membrane potential modulation in parental HEK293, confirmation, counter-screen for TRPC6 inhibitor project, cell-based | shares compounds with TRPC6 inh | parental HEK293 membrane potential dye fluorescence | AID 2780, 2010 | 920 compounds, 60% hits | membrane potential signal change, % at 10 µM;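 active means membrane potential signal shifting up or down by more than 3 SD of buffer-only wells, on both duplicate plates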
HEK293 MPD ctr-2: parental HEK293 membrane potential modulation, confirmation, counter-screen for TRPC6 modulator project, cell-based. membrane potential signal change, % at 10 µM. 2,400 compounds, 51% hits. membrane potential dye fluorescence. shares compounds with TRPC6 inh. AID 488924, 2010;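 active means membrane potential signal moves up or down beyond 5 SD from buffer-only wells, on both duplicate plates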
HEK293 MPD ctr 2-2: parental HEK293 nonspecific activity of TRPC6 modulators, second screen; shares compounds with TRPC6 inh; inhibition, % at 10 µM; AID 488926; 2,400 compounds, 14% hits; membrane potential dye fluorescence; after compound, maximal acetylcholine stimulation;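 active means membrane potential signal drops by more than 5 SD from the mean control signal, in both duplicate plates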;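 further: plate controls were acetylcholine ECmax control wells for no effect and buffer only wells for full effect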
TRPC4 ctr mod: TRPC4 modulation by TRPC6 hit compounds, confirmation, selectivity assay for TRPC6 modulator project, cell-based, HEK293 TRPC4/mu-opioid, membrane potential dye, mouse | shares compounds with TRPC6 inh | membrane potential fluorescence | percent change from control (negative = decrease, positive = increase), % at 10 µM | 2,400 compounds, 69% hits | AID 488927, 2010;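 active means membrane potential signal moved up or down beyond 5 SD of buffer control wells, in both duplicate plates, actives on both sides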;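 further: plate controls were assay buffer wells for no effect and DAMGO maximal-effect wells for full effect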
TRPC4 ctr inh 2: mouse TRPC4 off-target activity of TRPC6 modulators, second screen | shares compounds with TRPC6 inh | HEK293 TRPC4/mu-opioid, membrane potential dye fluorescence; stimulated with maximal-effect DAMGO | inhibition, % at 10 µM | 2,400 compounds, 55% hits | AID 488928;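 active means drop in membrane potential signal beyond 5 SD of the control wells in both duplicate plates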;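 further: TRPC4 counter screen for TRPC6 hits run under conditions tuned for TRPC6 not TRPC4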
TRPC6 block conf: mouse TRPC6 channel inhibitors, confirmation, HEK293 cells, membrane potential dye, duplicate; shares compounds with TRPC6 inh; ACh-evoked depolarization; inhibition, % at 10 µM; 3,300 compounds, 43% hits; AID 488960, 2010;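 active means fluorescence ratio falls more than 5 SD below the full-stimulation control mean, in both duplicate runs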;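 further: integrated fluorescence ratio of peak minus minimum over baseline after agonist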
TRPC6 act conf: mouse TRPC6 channel activators, confirmation, HEK293 cells, membrane potential dye, duplicate | shares compounds with TRPC6 inh | HEK293-TRPC6 membrane potential dye fluorescence, FDSS | activation, % at 10 µM | 2,800 compounds, 11% hits | AID 488961, 2010;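 active means ratio signal rise beyond 5 SD above unstimulated control wells' mean, seen in both duplicate runs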;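 further: plate controls were buffer EC0 wells for no effect and acetylcholine ECmax response for full effect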
* marks the source's active call; other numbers are inactive results; i = inactive; . = no result given.

SMILES	TRPC4 block	TRPC4 potent	TRPC6 inh	TRPC4 agonist	TRPC6 act	HEK293 MPD ctr-2	HEK293 MPD ctr 2-2	TRPC4 ctr mod	TRPC4 ctr inh 2	TRPC6 block conf	TRPC6 act conf	others
COC(=O)c1ccc(NC(=O)CSc2nnc(C)n2CC2CCCO2)cc1 (stereo unspecified)	i	i	i	i	i	.	.	.	.	.	.
C=CCn1c(=N)c(C#N)cc2c(=O)n3ccccc3nc21	i	i	-8.7*	i	i	-278%*	i	-44%*	38%*	i	i
CCN(CC)CCSc1nnc2c3cc(C)ccc3n(Cc3ccccc3)c2n1	i	i	-7.1*	i	i	.	.	.	.	i	i	TRPC4 spec 2=27%*;TRPC4 spec=14%*;HEK293 MPD ctr 2-1=i;HEK293 MPD ctr-1=-213%*
Cc1nc2ccccc2n1C1CCN(CC(=O)NCc2ccc(F)cc2)CC1	i	i	i	i	i	.	.	.	.	.	.
O=C(CSc1nc(-c2ccco2)cc(C(F)(F)F)n1)Nc1ccc2c(c1)OCO2	i	i	i	i	i	.	.	.	.	.	.
O=C(Nc1ccc(O)cc1)/C(=C\C=C\c1ccccc1)NC(=O)c1ccccc1	i	i	-5.6*	i	i	i	i	i	37%*	i	i
COc1ccc(NS(=O)(=O)c2ccc(NS(=O)(=O)c3ccc(SC)cc3)cc2)c(OC)c1	i	i	i	i	i	.	.	.	.	.	.
N#Cc1nc(Cc2cccc3ccccc23)oc1NCCN1CCCCC1	i	i	-5.2*	i	i	106%*	i	10%*	63%*	i	.
Cc1cnc(NC(=O)Cc2ccccc2Cl)s1	i	i	i	i	i	.	.	.	.	.	.
CN(CCCNC(=O)COc1cc(=O)n(C)c2ccccc12)Cc1ccccc1	i	i	i	i	i	.	.	.	.	.	.
CCOC(=O)C1Cc2c([nH]c3ccccc23)CN1 (stereo unspecified)	i	i	-8.6*	i	i	.	.	.	.	i	i	TRPC4 spec 2=i;TRPC4 spec=i;HEK293 MPD ctr 2-1=i;HEK293 MPD ctr-1=-0.1%*
C=CCC(=O)NC1CC(C)(C)Cc2c1cnn2-c1ccc(C)cc1 (stereo unspecified)	i	i	i	i	i	.	.	.	.	.	.
Cc1c(C)[n+](=O)c2c(n1[O-])CCCCC2	i	i	-7.7*	i	i	.	.	.	.	i	i	TRPC4 spec 2=i;TRPC4 spec=i;HEK293 MPD ctr 2-1=i;HEK293 MPD ctr-1=i
Cc1ccc(-c2nc3ccccn3c2NCc2ccc3c(c2)OCO3)cc1	i	i	-5.5*	i	i	i	i	-19%*	69%*	44%*	i
CCN(CCNC(=O)C1CCN(S(=O)(=O)c2cccc3nsnc23)CC1)c1ccccc1	i	i	i	i	i	.	.	.	.	.	.
Cc1ccc(C(C)C)c(OCC(=O)NNC2=CC(=O)CC(C)(C)C2)c1	i	i	i	i	i	.	.	.	.	.	.
N/C(=N/OC(=O)c1ccccc1Cl)c1ncc([N+](=O)[O-])s1	i	i	i	i	i	.	.	.	.	.	.
CCC(C)N(CCNC(=O)CC1Oc2ccccc2NC1=O)C1CCCCC1 (stereo unspecified)	i	i	-8*	i	i	.	.	.	.	60%*	.	TRPC4 spec 2=i;TRPC4 spec=19%*;HEK293 MPD ctr 2-1=i;HEK293 MPD ctr-1=11%*
O=C(NNC(=S)NC(=O)c1ccccc1[N+](=O)[O-])c1ccccc1[N+](=O)[O-]	i	i	i	i	i	.	.	.	.	.	.
CCN1CCN(c2nc3c(c(=O)n(C)c(=O)n3C)n2CCSc2nccc(C)n2)CC1	i	i	-12*	i	i	-284%*	118%*	-46%*	72%*	78%*	i
CCC(C)C(NC(=O)OC(C)(C)C)C(=O)NC(CC(C)C)C(N)=O (stereo unspecified)	i	i	i	i	i	.	.	.	.	.	.
COc1ccc(C(=O)c2coc3ccc(O)c(CN(C)C)c23)cc1	i	i	-5.3*	i	i	i	i	9.0%*	56%*	i	i
Nc1nc(N2CCN(C(=O)c3ccco3)CC2)nc2ccccc12	i	i	-7.5*	i	i	.	.	.	.	i	i	TRPC4 spec 2=i;TRPC4 spec=-23%*;HEK293 MPD ctr 2-1=i;HEK293 MPD ctr-1=-412%*
